Compound activity deposited in PubChem BioAssay by several laboratories.
Lmaj promast – Leishmania major promastigote growth inhibition | actives 9% (n = 200,000) | AID 1063 | Leishmania major promastigotes, resazurin fluorescence viability | inhibition, % at 10 µM; in the data active = inhibition above about 50%;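 note: promastigotes grown with compound for 44 hours at 28 °C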
Diaph act CS – diaphorase activation or chemical reduction counter-screen; Diaphorase/resazurin coupled assay, resorufin fluorescence, 16 min; hits give high values; 1 = vehicle wells, 0 = NADH-free wells; AID 1229; activation factor at 20 µM; actives 0.005% (n = 190,000);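 active = diaphorase activity raised at least twofold by the compound at 20 µM; inactive = activation factor below 2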
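Material: purified diaphorase enzyme from Clostridium kluyveri / Medium: HEPES pH 7.4 buffer with MgCl2 and Tween 20 / Schedule: enzyme reaction of 16 min at room temperature / Measured by: resorufin fluorescence, excitation 544 nm, emission 590 nm / Evaluation: rise in resorufin formation, marking diaphorase activation or chemical reduction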
Diaph inh CS – inhibits diaphorase or chemically oxidizes, flagging diaphorase assay artifacts; inhibition, % at 20 µM; diaphorase resazurin-to-resorufin fluorescence, NADH, 16 min; bacterial (C. kluyveri) enzyme, not human; actives 0.69% (n = 190,000);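 active = primary screen inhibition at 20 µM above a set limit, cut at about 50% in these data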;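 note: plate controls were DMSO with full reaction for no effect and wells lacking NADH for full effect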
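Test system: bacterial diaphorase enzyme (C. kluyveri); Quantity: 0.14 U/mL diaphorase, enzyme working solution; Times: reaction incubation of 16 min at room temperature; Measured by: fluorescence of resorufin formed from resazurin, Ex 544/Em 590 nm; Benchmarks: positive control minus NADH, DMSO neutral control.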
WT yeast gro inh – growth inhibition of WT yeast, mitochondrial fusion screen. mitochondrial fusion phenotypic screen, WT strain. inhibition, % at 10 µM. actives 2.1% (n = 190,000); in the data active = inhibition above about 58%; tested in S. cerevisiae
KCC2 mod – modulators of human KCC2 chloride dependent transport. Q9H2X9. KCC2 cells, thallium flux FluoZin-2 fluorescence. B-score of Tl+ flux slope (higher = more flux/activation; lower = inhibition) at 10 µM. actives 2.2% (n = 190,000);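 active = thallium flux slope and its plate-corrected score both differing from the plate sample mean at a set confidence after two filtering rounds, in either direction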;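 note: slope of fluorescence scaled to starting intensity during 10 to 20 s after thallium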
ROMK mod – human ROMK K+ channel modulation, primary screen; Tet-inducible ROMK, thallium flux fluorescence; actives lie on both sides; B-score at 10 µM; actives 2% (n = 130,000); AID 1918;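 active = signal ratio slope over the read window, or its plate-corrected B-score, at least 3 SD from the plate mean, either direction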;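 note: B-score of the F/F0 ratio slope over 7 to 12 s after thallium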
Target sequence (P48048 whole entry, looked up): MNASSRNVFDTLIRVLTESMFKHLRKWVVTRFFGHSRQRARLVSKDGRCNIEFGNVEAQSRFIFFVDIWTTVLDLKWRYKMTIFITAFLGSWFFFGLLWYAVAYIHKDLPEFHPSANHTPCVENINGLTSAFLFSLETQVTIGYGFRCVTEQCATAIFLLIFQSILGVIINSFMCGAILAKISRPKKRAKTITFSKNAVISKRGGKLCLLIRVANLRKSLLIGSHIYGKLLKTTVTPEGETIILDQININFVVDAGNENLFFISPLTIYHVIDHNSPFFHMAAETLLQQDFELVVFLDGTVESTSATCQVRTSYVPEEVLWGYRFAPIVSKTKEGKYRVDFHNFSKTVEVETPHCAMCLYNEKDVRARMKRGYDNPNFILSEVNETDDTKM
Active calls of the source: *; i = inactive; nt = no result given. Most compounds without a hit are left out; they make up all but 12% or so of the library.

SMILES	Lmaj promast	Diaph act CS	Diaph inh CS	WT yeast gro inh	KCC2 mod	ROMK mod
C=CCn1c(SCC(=O)c2cc(C)n(CCOC)c2C)nc2sc(C)c(C)c2c1=O	-1	1	4	-1	nt	-0.44
CN1C(=O)S/C(=C/c2ccccc2OCc2ccc(C(=O)O)cc2)C1=O	-3	0.9	13	-18	-4.3*	-2.7*
CS(=O)(=O)N1CCN(CCN2C(=O)c3cccc4cccc(c34)C2=O)CC1	11	1	-2	-1	-0.3	1.8
Cc1ccc(-n2nnc3c(SCC(=O)NCC4CCCO4)ncnc32)cc1 (stereo not given)	86*	0.9	10	23	-0.45	-0.56
Cc1ccc(OCC(=O)N2CCN(c3nnc(-c4ccc(C)cc4)c4ccccc34)CC2)cc1	30	0.8	24	79*	-1.6	-0.91
CCOc1ccc(S(=O)(=O)NCc2ccc(C)cc2)c2cccnc12	98*	1.1	-9	-11	0.25	-0.35
COc1ccc(CCn2c(C(C)C)nc3oc4ccccc4c(=O)c3c2=O)cc1	nt	nt	nt	nt	-0.57	nt
CCOc1cc(C(=O)OCC(=O)Nc2ncc(Cl)c(C)c2Cl)ccc1OCC(=O)N1CCOCC1	-4	0.7	31	-2	-0.56	nt
C=CCn1c(SCC(=O)NC(=O)c2cccc([N+](=O)[O-])c2)nnc1-c1ccccc1F	-5	0.8	24	-16	nt	-0.28
Cc1ccc(S(=O)(=O)N(CCC(=O)Nc2ccc(OC(F)(F)F)cc2)c2ccccc2)cc1	95*	0.8	16	41	0.023	0.064
O=C(NC1CC2CCCC(C1)N2CC(=O)N1CCCc2ccccc21)C1CCCCC1 (stereo not given)	57*	1	3	-16	-0.8	nt
O=C(Nc1nc(-c2cccs2)cs1)c1ccc(S(=O)(=O)N2CCCC2)cc1	77*	0.7	30	7	-1.7	nt
CC1CN(C2=NC(=O)/C(=C/c3ccncc3)S2)CC(C)O1 (stereo not given)	nt	nt	nt	nt	-0.27	nt
O=c1[nH]cnc(O)c1C(c1ccc2c(c1)OCO2)c1c(O)nc[nH]c1=O	-6	0.8	22	-7	-0.018	-0.085
C=C(C)C(=O)OC1(C(F)(F)F)Oc2cc(C)ccc2NC1=O (stereo not given)	-2	0.7	34	23	0.31	nt
CCc1ccc(-c2nc(SCC(=O)N3CCOCC3)n[nH]2)cc1	-1	1	-1	0	-1.8	0.39
COc1cc(SC#N)ccc1N=Cc1c(C)[nH]n(-c2ccc(C)cc2C)c1=O	56*	1	1	24	0.28	-2.5
COc1ccc(CNC(=O)Nc2cccc(C(F)(F)F)c2)cc1OC	6	0.8	22	-10	-1.2	0.52
Cc1cc(C)nc(/N=C(\N)N(Cc2ccccc2)Cc2ccccc2)n1	90*	1	1	23	-0.29	nt
Nc1c(C(=O)Nc2ccccc2)sc2nc3c(c(-c4ccco4)c12)CCCC3	-1	0.7	26	9	nt	nt
O=C(CSc1ccc2ccccc2n1)Nc1ccc(N2CCOCC2)cc1	4	1	2	-13	0.54	-0.58
CCOC(=O)N1CC=C2C(C#N)=C(N)C(C#N)(C#N)[C@H](c3ccc(OCC)c(OCC)c3)[C@H]2C1	14	0.8	18	-3	-0.15	1.8
O=C(COC(=O)c1cccc(F)c1)Nc1cccnc1Cl	-6	0.9	12	9	-0.0027	0.56
O=C(O/N=C1\CCCCC1c1ccc([N+](=O)[O-])cc1[N+](=O)[O-])c1c(F)cccc1F (stereo not given)	62*	0.8	18	-5	nt	nt
Cc1ccc(-n2nc3c(c2NC(=O)/C=C\c2ccc4c(c2)OCO4)CSC3)cc1	93*	0.8	16	24	-0.62	-0.72
O=C(C1CCCO1)N1CCN(C(=S)Nc2ccc(F)cc2)CC1 (stereo not given)	56*	1	0	-4	0.37	0.029
CN(C)S(=O)(=O)c1ccc(N2CCCC2)c(C(=O)Nc2nc3ccc(F)cc3s2)c1	7	0.8	23	9	-0.12	0.52
S=C(Nc1ccc2nc(-c3ccccn3)c(-c3ccccn3)nc2c1)N1CCOCC1	0	0.5	51*	-21	0.13	-0.11
COc1cccc(COc2ccc3c(C)c(Cc4ccccc4)c(=O)oc3c2)c1	-1	nt	nt	nt	nt	nt
CCc1cc(C(=O)Nc2cc(S(=O)(=O)N(C)C)ccc2C)sc1C	99*	0.9	8	-16	-0.15	-0.94
